Measurements published in ChEMBL document CHEMBL1817651, “Neuroprotective effects of linarin through activation of the PI3K/Akt pathway in amyloid-β-induced neuronal cell death” (2011).
Active and inactive are the calls of the source. No cut-off for these calls is given here.

Legend:
[1] = system: PC-12; assay: Cytoprotective activity in amyloid beta-induced apoptosis in rat PC12 cells at 10 uM administered 1 hr prior to amyloid beta challenge measured after 24 hrs by using Annexin V/PI staining based flow cytometric analysis; assay type: functional
In short: (§1)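 Cells were stained with Annexin V-FITC/PI for 15 min in the dark at room temperature and analysed by flow cytometry. Annexin+/PI− cells were scored early apoptotic and double-positive cells late apoptotic. Mean ± SD of triplicate independent experiments.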

[2] = system: PC-12; assay: Neuroprotective activity in amyloid beta-induced cytotoxicity in rat PC12 cells assessed as cell viability pretreated 1 hrs prior to amyloid beta challenge measured after 24 hrs by MTT assay; assay type: functional, cell-based
In short: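 PC12 cells at 0.5 × 10^4 per well, serum-starved 12 h, then pretreated 1 h with 0.1, 1.0 or 10 µM. Viability was read by MTT (5 mg/ml, 4 h, 37 °C), with formazan dissolved in DMSO and A570 measured. Mean ± SD of triplicate experiments.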

[3] = target: T1, Acetylcholinesterase (Rattus norvegicus) (UniProt P37136); assay: Inhibition of AChE activity in amyloid beta25-35-induced rat PC12 cells at 0.1 to 10 uM, 1 hrs prior to induction after 24 hrs by Ellman assay; assay type: cell-based; conditions: PC-12
T1 sequence (whole entry): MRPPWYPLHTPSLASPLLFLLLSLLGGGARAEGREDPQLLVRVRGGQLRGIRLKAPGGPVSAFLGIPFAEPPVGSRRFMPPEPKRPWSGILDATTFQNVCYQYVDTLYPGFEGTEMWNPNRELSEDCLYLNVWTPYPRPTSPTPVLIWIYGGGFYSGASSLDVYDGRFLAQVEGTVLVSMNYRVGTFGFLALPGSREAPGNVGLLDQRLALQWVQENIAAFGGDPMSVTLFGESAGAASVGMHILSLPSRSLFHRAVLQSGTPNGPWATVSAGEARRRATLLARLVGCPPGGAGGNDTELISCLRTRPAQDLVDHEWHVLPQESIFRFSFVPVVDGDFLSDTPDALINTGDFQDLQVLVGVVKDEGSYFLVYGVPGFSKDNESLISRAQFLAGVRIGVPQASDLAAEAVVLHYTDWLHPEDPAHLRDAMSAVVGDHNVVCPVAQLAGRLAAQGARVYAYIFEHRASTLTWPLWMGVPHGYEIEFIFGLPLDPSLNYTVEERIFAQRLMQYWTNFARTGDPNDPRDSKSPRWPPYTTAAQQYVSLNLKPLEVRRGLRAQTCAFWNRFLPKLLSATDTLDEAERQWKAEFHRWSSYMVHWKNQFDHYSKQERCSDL
In short: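 Rat PC12 cells in DMEM/10% FBS, serum-starved 12 h, were pretreated 1 h, then exposed 24 h to 30 µM Aβ25-35 (1 mM in water, pre-aggregated 72 h at 37 °C). Lysates were made in high ionic strength buffer (1 M NaCl, Triton X-100, EDTA) and spun 12,000 rpm 20 min at 4 °C. AChE activity in the supernatant was read by Ellman method; three independent experiments.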

[4] = system: PC-12; assay: Cytoprotective activity in amyloid beta-induced apoptosis in rat PC12 cells at 0.1 uM administered 1 hr prior to amyloid beta challenge measured after 24 hrs by using Annexin V/PI staining based flow cytometric analysis; assay type: functional; in short: as §1
[5] = system: PC-12; assay: Cytoprotective activity in amyloid beta-induced apoptosis in rat PC12 cells at 1 uM administered 1 hr prior to amyloid beta challenge measured after 24 hrs by using Annexin V/PI staining based flow cytometric analysis; assay type: functional; in short: as §1
[6] = system: PC-12; assay: Cytoprotective activity in amyloid beta-induced apoptosis in rat PC12 cells administered 1 hr prior to amyloid beta challenge measured after 24 hrs by using Annexin V/PI staining based flow cytometric analysis; assay type: functional, cell-based; in short: as §1
[7] = system: PC-12; assay: Inhibition of amyloid beta-induced mitochondrial dysfunction in rat PC12 cells at 0.1 to 10 uM administered 1 hr prior to amyloid beta challenge measured after 24 hrs using JC1 fluorescent dye based flow cytometeric analysis; assay type: functional, cell-based
In short: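 Cells were loaded with JC-1 for 20 min at 37 °C, pelleted at 600g, resuspended in PBS and analysed by flow cytometry on FL1 (525 nm) and FL2 (575 nm). Membrane potential was expressed as the green/red fluorescence ratio. Mean ± SD, triplicate.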

[8] = system: PC-12; assay: Inhibition of amyloid beta-induced apoptosis in rat PC12 cells assessed as decrease in caspase-3 dependent cleavage of Ac-DEVD-pNA administered 1 hr prior to amyloid beta challenge measured after 24 hrs by spectrophotometric analysis; assay type: functional, cell-based
In short: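 Released pNA was read at 405 nm. Activity was normalised to protein and expressed as fold over control cells. Mean ± SD of triplicate experiments.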

[9] = system: PC-12; assay: Neuroprotective effect against amyloid beta-induced apoptosis in rat PC12 cells assessed as upregulation of PI3K-mediated Akt phosphorylation administered 1 hr prior to amyloid beta challenge measured after 24 hrs by Western blotting; assay type: functional, cell-based
In short: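 Lysate protein (20 or 30 µg) was run on 12% SDS-PAGE and blotted to nitrocellulose. Blots were probed for p-Akt Ser473 and total Akt (1:1000), with β-actin or GAPDH as loading control, and detected by ECL. Densitometry, mean ± SD, triplicate.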

[10] = target: RAC-alpha serine/threonine-protein kinase (Rattus norvegicus) (UniProt P47196); assay: Induction of PIK3-mediated Akt phosphorylation in amyloid beta-induced rat PC12 cells at 10 uM, treated 1 hrs prior to amyloid beta challenge measured after 24 hrs by Western blotting in presence of PI3K inhibitor LY294002 before compound addition; assay type: cell-based; conditions: PC-12
Chain of RAC-alpha serine/threonine-protein kinase (Rattus norvegicus) (P47196 whole entry): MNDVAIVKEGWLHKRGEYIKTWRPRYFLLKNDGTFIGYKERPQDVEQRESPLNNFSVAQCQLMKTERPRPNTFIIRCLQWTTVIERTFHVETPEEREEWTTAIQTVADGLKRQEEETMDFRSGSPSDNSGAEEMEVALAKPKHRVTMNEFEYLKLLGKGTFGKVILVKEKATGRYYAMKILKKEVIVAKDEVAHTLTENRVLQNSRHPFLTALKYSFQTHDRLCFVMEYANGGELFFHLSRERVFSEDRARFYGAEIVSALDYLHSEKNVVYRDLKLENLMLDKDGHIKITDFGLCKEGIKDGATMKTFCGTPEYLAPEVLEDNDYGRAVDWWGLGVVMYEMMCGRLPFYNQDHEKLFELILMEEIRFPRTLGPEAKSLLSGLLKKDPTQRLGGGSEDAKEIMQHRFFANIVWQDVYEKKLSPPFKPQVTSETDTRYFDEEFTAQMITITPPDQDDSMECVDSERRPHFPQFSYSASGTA
In short: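 Lysates (20 or 30 µg) were run on 12% SDS-PAGE and immunoblotted for p-Akt and total Akt (1:1000) with ECL detection. Densitometry, mean ± SD of triplicate experiments.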

[11] = target: Glycogen synthase kinase-3 beta (Rattus norvegicus) (UniProt P18266); assay: Increase in GSK3 beta phosphorylation at Ser9 in amyloid beta-induced rat PC12 cells at 0.1 to 10 uM administered 1 hrs prior to amyloid beta challenge measured after 24 hrs by Western blotting; assay type: cell-based; conditions: PC-12
Chain of Glycogen synthase kinase-3 beta (Rattus norvegicus) (P18266 whole entry, looked up): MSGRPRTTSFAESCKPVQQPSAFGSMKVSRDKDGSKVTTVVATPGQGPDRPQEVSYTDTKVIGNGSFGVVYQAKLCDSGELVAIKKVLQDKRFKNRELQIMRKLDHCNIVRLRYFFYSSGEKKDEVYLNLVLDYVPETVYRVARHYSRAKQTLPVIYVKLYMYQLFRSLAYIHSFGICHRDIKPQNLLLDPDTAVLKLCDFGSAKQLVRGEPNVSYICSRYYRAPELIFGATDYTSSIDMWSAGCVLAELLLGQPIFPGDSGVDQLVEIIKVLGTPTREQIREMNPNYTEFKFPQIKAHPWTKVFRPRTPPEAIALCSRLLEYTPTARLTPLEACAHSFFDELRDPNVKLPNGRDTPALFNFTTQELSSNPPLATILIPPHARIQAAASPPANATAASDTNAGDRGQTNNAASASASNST
In short: (§2)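 Lysates (20 or 30 µg) were run on 12% SDS-PAGE and immunoblotted for pSer9 GSK-3β and total GSK-3β (1:1000), with β-actin or GAPDH as loading control. Blots shown represent three independent experiments.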

[12] = target: Glycogen synthase kinase-3 beta (Rattus norvegicus) (UniProt P18266); assay: Increase in GSK3 beta phosphorylation at Ser9 in amyloid beta-induced rat PC12 cells at 0.1 to 10 uM administered 1 hrs prior to amyloid beta challenge measured after 24 hrs by Western blotting pretreated with PI3K inhibitor LY294002 before compound addition; assay type: cell-based; conditions: PC-12; in short: as §2
[13] = system: PC-12; assay: Neuroprotective activity in amyloid beta-induced rat PC12 cells assessed as increase of Bcl-2 expression at 0.1 to 10 uM administered 1 hrs prior to amyloid beta challenge measured after 24 hrs by Western blotting; assay type: functional, cell-based
In short: (§3)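 Lysates (20 or 30 µg) were separated on 12% gels, blotted and probed with anti-Bcl-2 (1:200), with β-actin or GAPDH as loading control. Detection was by ECL.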

[14] = system: PC-12; assay: Neuroprotective effect against amyloid beta-induced rat PC12 cells assessed as increase of Bcl-2 expression at 0.1 to 10 uM administered 1 hrs prior to amyloid beta challenge measured after 24 hrs by Western blotting pretreated with PI3K inhibitor LY294002 before compound addition; assay type: functional, cell-based; in short: as §3

COc1ccc(-c2cc(=O)c3c(O)cc(O[C@@H]4O[C@H](CO[C@@H]5O[C@@H](C)[C@H](O)[C@@H](O)[C@H]5O)[C@@H](O)[C@H](O)[C@H]4O)cc3o2)cc1 [ACACIIN]
Activity [1]: 7.32%
Activity [2]: Dose-dependent effect
inhibition [3]: Active
Activity [4]: 20.52%
Activity [5]: 11.57%
Activity [6]: Dose-dependent effect
inhibition [7]: Active
inhibition [8]: Dose-dependent effect
Activity [9]: Active
Activity [10]: inactive
Activity [11]: Active
Activity [12]: inactive
Activity [13]: Active
Activity [14]: inactive
